Reference: ChEMBL document CHEMBL5316310, “Discovery of MK-8189, a Highly Potent and Selective PDE10A Inhibitor for the Treatment of Schizophrenia” (J Med Chem, 2023)

Legend:
[1] = Plasma clearance in Rhesus monkey at 0.5 mg/kg, iv by LC-MS/MS analysis; format: ADME, organism-based, Macaca mulatta
In short: (§1)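 IV bolus in DMSO/PEG400 (1:1). Male Wistar–Hannover rats (n = 3, ~300 g): 2 mg/kg via jugular cannula, sampled 0.03–24 h. Male rhesus (n = 3): 0.5 mg/kg into saphenous or cephalic vein, sampled to 24 h. Plasma (EDTA) analysed by LC-MS/MS after acetonitrile precipitation. Non-compartmental analysis; CL = dose/AUC0-inf; t1/2 from log-linear regression of the terminal phase. Values are means.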

[2] = Lipophilicity, log D of the compound; format: physicochemical; conditions: octanol/water
[3] = target: T1, Nuclear receptor subfamily 1 group I member 2 (Homo sapiens, UniProt O75469); assay: Activation of PXR (unknown origin) assessed as CYP3A4 induction; format: ADME
T1 sequence (O75469 whole entry): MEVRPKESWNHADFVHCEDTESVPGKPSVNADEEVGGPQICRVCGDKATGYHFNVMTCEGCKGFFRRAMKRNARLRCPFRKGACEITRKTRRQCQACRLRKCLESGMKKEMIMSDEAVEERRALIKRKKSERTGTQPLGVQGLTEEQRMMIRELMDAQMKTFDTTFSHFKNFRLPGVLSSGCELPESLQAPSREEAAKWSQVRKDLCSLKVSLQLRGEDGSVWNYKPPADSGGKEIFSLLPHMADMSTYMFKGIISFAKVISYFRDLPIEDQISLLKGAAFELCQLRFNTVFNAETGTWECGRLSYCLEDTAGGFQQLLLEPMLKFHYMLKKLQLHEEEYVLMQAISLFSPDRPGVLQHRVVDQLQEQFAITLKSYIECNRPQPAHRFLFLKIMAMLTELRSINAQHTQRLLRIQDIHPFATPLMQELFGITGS

[4] = Toxicity in rat assessed as weight gain; conditions: in vivo
[5] = Selectivity ratio of Ki for N-terminal GST-tagged human recombinant PDE4A1A (1 to 647 residues) expressed in baculovirus-infected Sf9 cells to Ki for human PDE10A2 transfected in human AD293 cells cytosolic fraction
[6] = Selectivity ratio of Ki for N-terminal His-GST-tagged human recombinant PDE3A(669 to 1141 residues) expressed in baculovirus-infected Sf9 cells to Ki for human PDE10A2 transfected in human AD293 cells cytosolic fraction
[7] = Protein binding in monkey plasma assessed as unbound fraction; format: ADME, cell-free, Macaca mulatta; conditions: rhesus monkey
[8] = Protein binding in rat plasma assessed as unbound fraction; format: ADME, cell-free
[9] = Selectivity ratio of Ki for N-terminal GST-tagged and C-terminal His-tagged human recombinant PDE7A (122 to 456 residues) expressed in baculovirus-infected Sf9 cells to Ki for human PDE10A2 transfected in human AD293 cells cytosolic fraction
[10] = Oral bioavailability in Rhesus monkey at 5 mg/kg by LC-MS/MS analysis; format: ADME, organism-based, Macaca mulatta; conditions: in vivo
In short: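 Oral gavage, 5 mL/kg. Rats (n = 3 male Wistar–Hannover) received 10 mg/kg in acidified 10% Tween 80, pH 2, sampled 0.25–24 h. Rhesus (2 female, 1 male) received 5 mg/kg in 0.5% methylcellulose with 1 mol equiv HCl. Plasma quantified by LC-MS/MS. F was taken from dose-adjusted PO/IV AUC0-inf ratios versus the 2 mg/kg (rat) or 0.5 mg/kg (rhesus) IV legs; values are means of n = 3.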

[11] = Selectivity ratio of Ki for N-terminal GST-tagged human recombinant PDE1A expressed in baculovirus-infected Sf9 cells to Ki for human PDE10A2 transfected in human AD293 cells cytosolic fraction
Rattus norvegicus = assay: Anti-psychotic activity in rat assessed as inhibition of MK-801-induced hyperlocomotion administered orally 1 hr prior to MK-801 administration and measured for 90 mins; format: functional, organism-based; conditions: dose 0.25-0.75 mg/kg, route po, time 150.0 min
In short: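 Rats given compound orally at 0.25–0.75 mg/kg 1 h before the NMDA antagonist MK-801. Total distance travelled was recorded over 90 min and compared with vehicle + MK-801 groups (p < 0.05). n = 8/group; mean ± SEM.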

[12] = Substrate activity at monkey P-gp assessed as efflux ratio; format: ADME, Macaca mulatta; conditions: rhesus monkey
[13] = Volume of distribution at steady state in Wistar-Hannover rat at 2 mg/kg, iv by LC-MS/MS analysis; format: ADME, organism-based; conditions: in vivo, read-out: Vdss
In short: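 Male Wistar–Hannover rats (~300 g, n = 3) received a 2 mg/kg IV bolus through a jugular vein cannula, dosed from a 5 mg/mL solution in DMSO/PEG400 (1:1). EDTA blood was sampled from pre-dose to 24 h. Plasma was protein-precipitated with acetonitrile and analysed by positive-ion APCI LC-MS/MS. Vdss was calculated non-compartmentally as plasma clearance × mean residence time and reported as the mean.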

[14] = target: Voltage-dependent L-type calcium channel subunit alpha-1C (Homo sapiens, UniProt Q13936); assay: Inhibition of Cav1.2 (unknown origin)
[15] = Protein binding in human plasma assessed as unbound fraction; format: ADME, cell-free
P-gp (ABCB1) = P-gp (ABCB1) (Rattus norvegicus, UniProt P43245); assay: Substrate activity at rat P-gp assessed as efflux ratio; format: ADME
[16] = Plasma concentration in rat at 0.25 mg/kg, po measured after 1 hr; format: ADME, organism-based
In short: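 Rat novel object recognition (episodic memory) study, orally dosed. Plasma drawn 1 h post dose at end of the experiment for compound level. n = 4/group, reported as mean (SEM).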

[17] = Inhibition of IKS channel (unknown origin); set-up: species or system Homo sapiens
[18] = Selectivity ratio of Ki for N-terminal GST-tagged full length human recombinant PDE8A1 expressed in baculovirus-infected Sf9 cells to Ki for human PDE10A2 transfected in human AD293 cells cytosolic fraction
[19] = target: Voltage-gated inwardly rectifying potassium channel KCNH2 (Homo sapiens, UniProt Q12809); assay: Displacement of MK499 from hERG; format: toxicity
[20] = Protein binding in human plasma; format: ADME, cell-free
[21] = In vivo receptor occupancy at PDE10A receptor in rat striatum at 0.08 mg/kg, po measured after 1 hr; format: functional
In short: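 Striatal PDE10A occupancy in rats given the compound orally during the novel object recognition test. Occupancy was not measured directly but derived from plasma concentration taken 1 h post dose. n = 4/group, reported as mean (SEM).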

[22] = Plasma clearance in Wistar-Hannover rat at 2 mg/kg, iv by LC-MS/MS analysis; format: ADME, organism-based; in short: as §1
[23] = target: Sodium channel protein type 5 subunit alpha (Homo sapiens, UniProt Q14524); assay: Inhibition of Nav1.5 (unknown origin)
[24] = Plasma concentration in MK-801-induced psychosis rat model at 0.25 mg/kg, po administered 1 hr prior to MK-801 administration and measured after 90 mins; format: ADME, organism-based; conditions: time 150 min
In short: (§2)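 Rats dosed orally, then MK-801 1 h later; locomotor activity recorded over 90 min. Plasma drawn 2.5 h post dose at end of the study and assayed for compound. n = 8/group, reported as mean (SEM).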

[25] = Plasma concentration in MK-801-induced psychosis rat model at 0.5 mg/kg, po administered 1 hr prior to MK-801 administration and measured after 90 mins; format: ADME, organism-based; conditions: time 150 min; in short: as §2

Voltage-gated inwardly rectifying potassium channel KCNH2, sequence (Q12809 whole entry): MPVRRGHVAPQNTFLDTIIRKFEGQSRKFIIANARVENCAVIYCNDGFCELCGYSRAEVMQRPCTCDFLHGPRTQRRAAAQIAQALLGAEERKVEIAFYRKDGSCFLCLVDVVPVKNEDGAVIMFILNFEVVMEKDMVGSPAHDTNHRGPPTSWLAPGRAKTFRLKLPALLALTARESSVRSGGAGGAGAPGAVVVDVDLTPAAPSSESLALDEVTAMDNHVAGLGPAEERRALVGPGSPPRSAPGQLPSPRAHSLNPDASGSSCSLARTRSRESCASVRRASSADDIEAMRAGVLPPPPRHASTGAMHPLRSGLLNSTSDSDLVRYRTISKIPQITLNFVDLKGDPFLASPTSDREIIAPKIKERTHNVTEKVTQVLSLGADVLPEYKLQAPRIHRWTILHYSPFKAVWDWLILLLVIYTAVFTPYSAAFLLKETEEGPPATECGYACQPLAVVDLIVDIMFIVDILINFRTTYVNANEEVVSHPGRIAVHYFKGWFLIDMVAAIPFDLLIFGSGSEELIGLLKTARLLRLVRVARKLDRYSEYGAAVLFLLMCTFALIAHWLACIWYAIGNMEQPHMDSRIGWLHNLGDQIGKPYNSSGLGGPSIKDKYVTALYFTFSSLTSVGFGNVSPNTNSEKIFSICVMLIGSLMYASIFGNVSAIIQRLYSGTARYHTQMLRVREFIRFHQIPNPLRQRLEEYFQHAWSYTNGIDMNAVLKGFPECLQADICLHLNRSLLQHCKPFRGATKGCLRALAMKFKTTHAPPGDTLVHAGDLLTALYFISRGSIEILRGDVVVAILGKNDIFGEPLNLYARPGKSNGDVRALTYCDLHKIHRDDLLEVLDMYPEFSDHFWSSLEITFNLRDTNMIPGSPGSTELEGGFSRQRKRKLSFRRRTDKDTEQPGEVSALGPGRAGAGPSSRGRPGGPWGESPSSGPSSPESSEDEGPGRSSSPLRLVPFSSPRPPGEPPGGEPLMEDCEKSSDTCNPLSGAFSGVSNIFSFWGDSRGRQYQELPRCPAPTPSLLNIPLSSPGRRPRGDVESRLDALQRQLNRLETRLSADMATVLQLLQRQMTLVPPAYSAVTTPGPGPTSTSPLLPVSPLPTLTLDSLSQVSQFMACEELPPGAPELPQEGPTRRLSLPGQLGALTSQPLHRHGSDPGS
Voltage-dependent L-type calcium channel subunit alpha-1C, sequence (Q13936 whole entry): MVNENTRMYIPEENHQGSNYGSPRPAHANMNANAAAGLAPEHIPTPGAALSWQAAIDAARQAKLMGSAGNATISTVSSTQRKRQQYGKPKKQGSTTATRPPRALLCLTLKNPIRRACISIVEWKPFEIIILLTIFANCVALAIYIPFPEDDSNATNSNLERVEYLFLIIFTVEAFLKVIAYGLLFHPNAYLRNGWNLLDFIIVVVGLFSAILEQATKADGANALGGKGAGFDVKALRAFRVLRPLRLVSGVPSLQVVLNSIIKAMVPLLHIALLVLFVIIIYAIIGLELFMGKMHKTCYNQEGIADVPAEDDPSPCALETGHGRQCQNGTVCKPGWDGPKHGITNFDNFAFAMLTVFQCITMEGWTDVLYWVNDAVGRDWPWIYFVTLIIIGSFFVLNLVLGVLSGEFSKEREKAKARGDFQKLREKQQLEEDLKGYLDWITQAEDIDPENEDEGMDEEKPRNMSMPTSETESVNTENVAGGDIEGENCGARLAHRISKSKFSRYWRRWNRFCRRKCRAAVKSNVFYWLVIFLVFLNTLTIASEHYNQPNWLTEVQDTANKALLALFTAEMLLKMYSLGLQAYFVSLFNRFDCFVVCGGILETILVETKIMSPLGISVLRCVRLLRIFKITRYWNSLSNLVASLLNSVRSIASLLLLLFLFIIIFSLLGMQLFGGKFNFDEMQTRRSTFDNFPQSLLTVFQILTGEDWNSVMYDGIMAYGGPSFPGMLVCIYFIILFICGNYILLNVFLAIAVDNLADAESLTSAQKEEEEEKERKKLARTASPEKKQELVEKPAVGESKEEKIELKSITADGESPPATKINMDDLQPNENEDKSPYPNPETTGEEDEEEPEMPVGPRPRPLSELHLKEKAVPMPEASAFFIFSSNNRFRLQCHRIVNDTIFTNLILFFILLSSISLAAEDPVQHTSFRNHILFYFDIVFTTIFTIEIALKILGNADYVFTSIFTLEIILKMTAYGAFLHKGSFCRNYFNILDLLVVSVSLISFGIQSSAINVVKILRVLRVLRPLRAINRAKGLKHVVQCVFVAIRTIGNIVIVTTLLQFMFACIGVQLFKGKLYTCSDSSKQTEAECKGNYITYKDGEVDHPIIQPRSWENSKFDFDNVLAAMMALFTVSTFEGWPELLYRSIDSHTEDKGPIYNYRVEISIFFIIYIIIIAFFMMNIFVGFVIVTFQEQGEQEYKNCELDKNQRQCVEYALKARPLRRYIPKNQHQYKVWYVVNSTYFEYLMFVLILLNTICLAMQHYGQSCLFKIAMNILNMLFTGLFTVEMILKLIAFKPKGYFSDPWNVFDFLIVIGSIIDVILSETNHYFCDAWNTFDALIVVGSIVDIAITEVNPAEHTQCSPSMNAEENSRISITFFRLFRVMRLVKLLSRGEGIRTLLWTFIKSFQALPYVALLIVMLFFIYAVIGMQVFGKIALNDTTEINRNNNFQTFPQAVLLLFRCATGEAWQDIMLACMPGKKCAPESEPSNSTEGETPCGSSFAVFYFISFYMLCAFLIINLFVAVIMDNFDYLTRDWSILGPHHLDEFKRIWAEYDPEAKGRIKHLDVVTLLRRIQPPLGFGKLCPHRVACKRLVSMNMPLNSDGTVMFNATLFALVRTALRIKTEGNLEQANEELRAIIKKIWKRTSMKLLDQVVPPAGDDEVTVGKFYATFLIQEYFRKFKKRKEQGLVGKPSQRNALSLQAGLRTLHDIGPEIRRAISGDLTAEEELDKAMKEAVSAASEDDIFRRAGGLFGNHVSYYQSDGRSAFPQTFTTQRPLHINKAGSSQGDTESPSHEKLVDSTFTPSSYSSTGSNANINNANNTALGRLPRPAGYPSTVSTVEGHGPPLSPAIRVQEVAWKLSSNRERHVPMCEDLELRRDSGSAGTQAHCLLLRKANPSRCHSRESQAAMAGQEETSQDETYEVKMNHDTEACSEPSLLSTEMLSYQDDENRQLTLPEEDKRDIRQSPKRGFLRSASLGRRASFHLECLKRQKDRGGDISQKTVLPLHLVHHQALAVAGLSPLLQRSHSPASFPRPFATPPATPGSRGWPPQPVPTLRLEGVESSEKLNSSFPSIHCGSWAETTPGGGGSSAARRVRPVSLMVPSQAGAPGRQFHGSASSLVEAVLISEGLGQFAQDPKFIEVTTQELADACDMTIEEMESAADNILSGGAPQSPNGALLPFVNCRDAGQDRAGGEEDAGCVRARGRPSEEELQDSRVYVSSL
P-gp (ABCB1), sequence (P43245 whole entry): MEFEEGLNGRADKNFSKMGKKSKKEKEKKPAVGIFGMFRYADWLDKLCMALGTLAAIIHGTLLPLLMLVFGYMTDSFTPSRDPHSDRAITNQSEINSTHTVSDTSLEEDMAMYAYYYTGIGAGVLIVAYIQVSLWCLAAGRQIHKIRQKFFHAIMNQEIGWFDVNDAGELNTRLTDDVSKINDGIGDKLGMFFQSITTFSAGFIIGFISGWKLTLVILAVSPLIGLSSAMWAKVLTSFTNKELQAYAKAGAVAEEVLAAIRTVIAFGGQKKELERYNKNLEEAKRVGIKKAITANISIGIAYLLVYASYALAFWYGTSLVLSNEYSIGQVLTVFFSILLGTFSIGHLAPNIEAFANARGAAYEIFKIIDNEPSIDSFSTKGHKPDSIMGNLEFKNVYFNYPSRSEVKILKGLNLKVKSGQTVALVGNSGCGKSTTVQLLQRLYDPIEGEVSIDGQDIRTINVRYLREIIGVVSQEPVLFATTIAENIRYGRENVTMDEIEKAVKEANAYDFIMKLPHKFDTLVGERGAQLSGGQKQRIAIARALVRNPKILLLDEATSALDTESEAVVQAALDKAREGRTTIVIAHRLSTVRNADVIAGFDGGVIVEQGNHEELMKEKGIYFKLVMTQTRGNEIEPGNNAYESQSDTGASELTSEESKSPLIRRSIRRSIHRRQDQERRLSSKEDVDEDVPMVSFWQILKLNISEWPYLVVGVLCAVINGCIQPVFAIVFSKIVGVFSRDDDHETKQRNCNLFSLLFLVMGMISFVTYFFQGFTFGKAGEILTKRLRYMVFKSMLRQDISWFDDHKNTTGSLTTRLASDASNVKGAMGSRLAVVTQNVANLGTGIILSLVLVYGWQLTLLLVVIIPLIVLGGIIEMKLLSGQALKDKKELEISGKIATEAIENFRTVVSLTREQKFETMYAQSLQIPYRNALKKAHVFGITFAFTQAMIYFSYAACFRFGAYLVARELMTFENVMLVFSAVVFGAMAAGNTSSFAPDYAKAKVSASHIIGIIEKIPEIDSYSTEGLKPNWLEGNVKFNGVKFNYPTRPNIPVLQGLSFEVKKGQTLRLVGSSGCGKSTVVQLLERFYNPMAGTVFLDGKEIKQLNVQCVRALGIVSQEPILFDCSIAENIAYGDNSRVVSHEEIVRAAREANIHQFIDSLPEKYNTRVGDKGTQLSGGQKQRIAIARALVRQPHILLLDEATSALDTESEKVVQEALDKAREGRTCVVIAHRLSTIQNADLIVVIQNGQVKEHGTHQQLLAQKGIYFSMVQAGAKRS

## Cc1ccc([C@H]2C[C@@H]2COc2cc(NCc3nnc(C)s3)nc(C)n2)nc1 [MK-8189]
[1]
  clearance: 9.3 mL/min/kg
[2]
  logD: 2.1
[3]
  EC50: > 30 µM
[4]
  Activity: Non-Toxic
[5]
  Ratio Ki: > 500000
[6]
  Ratio Ki: > 500000
[7]
  Fu: 8.7%
[8]
  Fu: 8.2%
[9]
  Ratio Ki: > 500000
[10]
  F: 41%
[11]
  Ratio Ki: > 500000
Rattus norvegicus
  Activity: Dose-Dependent Effect
[12]
  Ratio: < 2
[13]
  Vd: 0.93 L/kg
[14]
  IC50: > 30 µM
[15]
  Fu: 4%
P-gp (ABCB1)
  efflux ratio: 2.6
[16]
  concentration at 1 h: 29 nM
[17]
  IC50: > 30 µM
[18]
  Ratio Ki: > 500000
[19]
  IC50: 33 µM
[20]
  PPB: 96%
[21]
  Occ: 24%
[22]
  clearance: 21.3 mL/min/kg
[23]
  IC50: > 30 µM
[24]
  concentration at 2.5 h: 17 nM
[25]
  concentration at 2.5 h: 36 nM
